HSF1 activator: HSF-1 activators, primary screen, NIH3T3-HGL cells, MG132 stress, luminescence, single point; NIH3T3-HGL HSF-1 luciferase reporter, 8 h; 100% = twice DMSO control signal; activation, % at 9 µM; AID 504408, 2011; hit rate 1.7% among 300,000;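 active means mean replicate activation of at least 50% with a set share of replicates each reaching 50%; inconclusive means only one of those two conditions met; inactive means mean below 50% and too few replicates reaching it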;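 further: 0% = median of the neutral control wells and 100% = twice that signal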
Jurkat NFkB inh: inhibitors of induced NF-kB luciferase reporter, primary screen, TCR NF-kB activation inhibitor project, cell-based, luminescence, uHTS | Jurkat, PMA/ionomycin-induced NF-kB luciferase reporter | hit rate 0.53% among 330,000 | inhibition, % at 4 µM; in the data active means inhibition above about 50%
T cruzi inh: inhibitors of intracellular T. cruzi growth, primary screen, luminescence, NIH3T3 host cells; inhibition, % (no concentration beside the values); hit rate 1.4% among 300,000; T. cruzi beta-gal in NIH3T3, 90 h; AID 1885, 2009;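 active means mean inhibition across valid replicates above about 55%, limit read from the data; inconclusive means mean below that limit but half or more replicates reach it; inactive means mean below it, under half of replicates reach it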;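 further: signal also drops with host cell toxicity which is not excluded here; 0% = plate median of DMSO wells and 100% = zero luminescence signal; higher percent means less beta-gal luminescence so fewer parasites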
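System – NIH/3T3 host cells with β-galactosidase reporter T. cruzi · Doses – single 50 nL compound addition per well in DMSO · Reagent – 5000 T. cruzi trypomastigotes/well · Medium – Low-serum DMEM with 2% FBS · Timing – ≥90 h infection period, 3 h prior cell attachment · Evaluation – parasite load inhibition, % · Technique – GalScreen luminescence, 60 min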
GPR7 antagonist: GPR7 receptor antagonists, primary screen, cell-based, fluorescence, single concentration; Neuropeptides B/W receptor type 1 (Homo sapiens), P48145; AID 1861, 2009; hit rate 1.1% among 290,000; GPR7-expressing cells, fluorescence antagonist assay; inhibition, % at 4.4 µM; in the data active means inhibition above about 16%, passing the limit was not always enough;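 further: cells stimulated with the agonist NPW; 0% = agonist with vehicle and 100% = vehicle without agonist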
Target sequence (P48145 whole entry, looked up): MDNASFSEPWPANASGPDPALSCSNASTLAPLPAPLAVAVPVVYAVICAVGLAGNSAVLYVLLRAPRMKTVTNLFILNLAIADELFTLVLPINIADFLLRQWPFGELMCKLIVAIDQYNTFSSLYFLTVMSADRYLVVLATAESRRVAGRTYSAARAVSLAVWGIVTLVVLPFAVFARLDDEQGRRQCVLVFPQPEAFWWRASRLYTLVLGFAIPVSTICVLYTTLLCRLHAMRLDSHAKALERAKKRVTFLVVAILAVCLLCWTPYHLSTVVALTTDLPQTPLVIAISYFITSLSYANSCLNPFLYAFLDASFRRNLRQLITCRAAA
HSF1 inh: HSF1 inhibitors in luciferase reporter cells, primary screen, cell-based, NIH3T3, luminescence; activity change, negative = inhibition, % at 7.5 µM (by protocol); hit rate 0.77% among 300,000; NIH3T3-HGL HSE-luciferase, MG132-induced, luminescence 8 h; active compounds read low;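 active means more than half of replicate wells show activity change below -50%, luminescence cut by over half; inconclusive means some wells, but at most half, below -50%; inactive means no replicate well below -50%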;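 further: luciferase reports HSF-1 transcriptional activity via heat shock element; 0% = median of DMSO wells and -100% = zero luminescence signal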
697 NFkB inh: inhibitors of PMA/ionomycin-induced NF-kB reporter, 697 cells, primary screen, B-cell NF-kB inhibitor project, cell-based, luminescence, uHTS; 697 B-cell NF-kB luciferase reporter, 16 h; hit rate 0.33% among 330,000; inhibition, % at 4 µM; AID 435022, 2010; in the data active means inhibition above about 35%
Jurkat NFkB conf: PMA/ionomycin-induced NF-kB reporter inhibitors, Jurkat retest, confirmation, T-cell NF-kB inhibitor project, cell-based, luminescence, single concentration; shares compounds with Jurkat NFkB inh; Jurkat NF-kB luciferase, 16 h; inhibition, % at 4 µM; hit rate 27% among 2,700; AID 435020, 2010;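 active means inhibition reaching about 45% at 4 µM in either replicate, limit read from the data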;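 further: plate controls were PMA/ionomycin stimulated DMSO wells for no effect and unstimulated DMSO wells for full effect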
697 NFkB conf: PMA/ionomycin-induced NF-kB reporter inhibitors, 697 retest, confirmation, B-cell NF-kB inhibitor project, cell-based, luminescence, single concentration. shares compounds with 697 NFkB inh. 697 B-cell NF-kB luciferase, 16 h. inhibition, % at 4 µM. hit rate 35% among 2,000; in the data active means inhibition mostly above about 28%, no sharp cut-off; inactive means mostly below about 22%
* = called active by the depositor; i = inactive; ? = inconclusive; / = no result given. This is a sample that favours compounds with a hit; in the whole collection about 4.8% have one here.

SMILES | HSF1 activator | Jurkat NFkB inh | T cruzi inh | GPR7 antagonist | HSF1 inh | 697 NFkB inh | 697 NFkB conf | others
CC(=O)NCCc1c[nH]c2ccccc12 | 6 | 1 | -5 | -2 | 7 | -1 | /
C=C(CO)CC1CC(O)[C@]2(C)OC3CC4OC5C[C@]6(C)O[C@]7(C)CCC8OC9C[C@]%10(C)OC%11C(C)=CC(=O)OC%11CC%10OC9C[C@@H](C)C8OC7CC6O[C@]5(C)C/C=C\C4OC3CC2O1 (stereo partly specified) | / | 23 | 11 | -19 | 1 | 19 | /
C[C@@H]1O[C@@H](O[C@@H]2C=C3CCC4C(CC[C@]5(C)[C@@H](c6ccc(=O)oc6)CC[C@]45O)[C@@]3(C)CC2)[C@H](O)[C@H](O)[C@H]1O (stereo partly specified) | / | 100* | / | / | / | 102* | 99* | Jurkat NFkB conf=97*
CC(=O)OC1CC[C@]2(C#N)[C@H]3CC[C@]4(C)[C@H](C5C=CC(=O)O5)CCC4(O)C3CCC2(O)C1 (stereo partly specified) | 6 | 10 | -4 | 3 | -4 | i | -246
CC1(C)N=C(c2ccccc2)[C@@H]2C(c3ccc([N+](=O)[O-])cc3)N21 (stereo partly specified) | 9 | 19 | -8 | -2 | -7 | -71 | /
C=C(C=O)CC1CC(O)[C@]2(C)OC3CC4OC5C[C@]6(C)O[C@]7(C)CCC8OC9C[C@]%10(C)OC%11C(C)=CC(=O)OC%11CC%10OC9C[C@@H](C)C8OC7CC6O[C@]5(C)CC5OC5C4OC3CC2O1 (stereo partly specified) | -47 | 96* | 46 | -9 | ? | -390 | 38* | Jurkat NFkB conf=96*
COc1ccc(N2C(=O)NC(=O)/C(=C\c3ccc([N+](=O)[O-])s3)C2=O)cc1 | 27 | -13 | 60* | -8 | 13 | -1 | /
C=CCn1c(O)c(C(CC)=NCc2ccco2)c(=O)[nH]c1=O | 66* | 6 | -9 | -11 | 21 | 11 | /
CCCCN=Cc1c(O)n(-c2c(C)cc(C)cc2C)c(=O)[nH]c1=O | -6 | -4 | -11 | -2 | -14 | 0 | /
COC(=O)C1=C(c2cccc(OCc3ccccc3)c2)C[C@@H]2CC[C@H]1N2C(=O)NCc1ccc(N(C)C)cc1 | / | 17 | / | / | / | -4 | /
COc1cccc(OC)c1C1=NCC(=O)Nc2c1oc1ccc(Br)cc21 | -33 | 56* | 0 | 2 | -31 | -45 | / | Jurkat NFkB conf=61*
CC1=CC2/C=C(\C)CCC(O)C(O)/C=C/C(=O)C23C(=O)NC(CC(C)C)C3C1C (stereo unspecified) | -24 | 79* | 67* | 5 | -28 | 38* | -3 | Jurkat NFkB conf=19
Cc1cc(C)cc(N2C(=O)NC(=O)/C(=C\c3cccn3-c3ccccc3)C2=O)c1 | 18 | 10 | -13 | -5 | 2 | 53* | 61*
CCn1c(O)c(/C(C)=N/N2CCCCC2c2cccnc2)c(=O)[nH]c1=S (stereo unspecified) | -5 | 2 | 7 | 5 | -2 | 3 | /
COP(=O)(NC(=O)C(Cl)(Cl)Cl)OC | -1 | 8 | -6 | -9 | -1 | 9 | /
COc1ccc(C2=NCC(=S)Nc3ccc(Cl)cc32)cc1Cl | -5 | 3 | -9 | -7 | 5 | 16 | /
O=C(Nc1nccs1)C(Cl)(Cl)Cl | 1 | 0 | -12 | -11 | -1 | 7 | /
Cc1ccc2ccccc2c1NC(=O)CNC1CCCCC1 | 0 | 0 | 3 | 8 | -5 | -23 | /
O=C(c1ccccc1F)N1CCC2(CC1)OCCO2 | 9 | -10 | -8 | -1 | -1 | 1 | /
CCOC(=O)c1c(C)n(C(C)C)c2ccc(OC(=O)c3ccc(N4C(=O)CCC4=O)cc3)cc12 | -11 | -1 | -2 | -23 | -10 | -11 | /
Cc1ccc2c(c1)C(c1ccccc1)NCC(=O)N2 (stereo unspecified) | -4 | 9 | -1 | -2 | -2 | 7 | /
N=c1c2c(n(Cc3ccc(Cl)cc3Cl)c3c1CCC3)CCCC2 | -5 | 30 | 51 | 6 | -12 | 68* | 33*
COc1cc(C2NCc3ccccc3-n3cccc32)ccc1O (stereo unspecified) | 54* | -7 | -8 | 8 | 16 | 9 | /
CC(=O)c1cn(Cc2ccccc2C#N)c2ccccc12 | -9 | 52* | 18 | 14 | -8 | 47* | 30* | Jurkat NFkB conf=55*
Oc1c(Cl)c(Cl)c(Cl)c(Cl)c1Cl | -4 | -6 | 4 | / | -4 | 5 | /
SMILES | HSF1 activator | Jurkat NFkB inh | T cruzi inh | GPR7 antagonist | HSF1 inh | 697 NFkB inh | 697 NFkB conf | others
Cc1cc(C)c2c(ccc3cccc[n+]32)c1 | -2 | 57* | 13 | / | 0 | -10 | / | Jurkat NFkB conf=39
CN(C)c1ccc(C(=O)N/N=C/C23CC[C@@H](O)CC2(O)CC[C@@H]2[C@@H]3CCC3(C)C(C4=CC(=O)OC4)CCC23O)cc1 (stereo partly specified) | -9 | -11 | -2 | -17 | -6 | i | -314
Cc1cccc(OCC(=O)N2CCN(Cc3ccc([N+](=O)[O-])cc3)CC2)c1 | -4 | 10 | 21 | 13 | -1 | 16 | /
CN(C)C(=O)Oc1ccc(OCc2n(C)c3ccccc3[n+]2C)cc1 | -5 | 6 | -5 | -3 | -2 | 4 | /
Nc1ncnc2c1ccn2[C@@H]1O[C@H](CO)[C@@H](O)[C@H]1O | -80 | 86* | 86* | / | -79* | 75* | 98* | Jurkat NFkB conf=85*
Clc1ccccc1CN1CCN(c2cccc3[nH]ccc23)CC1 | -3 | 4 | 17 | -10 | 0 | 10 | /
O=c1[nH]c(=O)n(Cc2ccco2)c(O)c1C=NCCN1CCNCC1 | 2 | -16 | -6 | -12 | -15 | 6 | /
C=C1C(=O)O[C@@H]2C[C@@H](C)[C@@H]3C=CC(=O)[C@@]3(C)[C@@H](O)[C@H]12 | -93 | 99* | 43 | / | -92* | 102* | 105* | Jurkat NFkB conf=95*
O=C1NC(=S)NC(=O)C1=Cc1cccn1-c1ccc(O)cc1 | 154* | / | -64 | -8 | 139 | / | /
CSc1ncc(CN2CCCC(C(=O)c3sccc3C)C2)cn1 (stereo unspecified) | 26 | 0 | 11 | -3 | 9 | 10 | /
